Measurements reported in ChEMBL document CHEMBL4354843, “Structure-Based Design of a Potent and Selective Covalent Inhibitor for SRC Kinase That Targets a P-Loop Cysteine” (J Med Chem, 2020).
The source made the active and inactive calls. The calls are words filed in the database; no cut-off is given here.

Experiments:
[1] = Half life in B6 mouse at 5 mg/kg, ip; type: ADME, organism-based; details: in vivo
Summary of the method: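 PK in B6 mice. Single 5 mg/kg intraperitoneal dose in 5% DMSO/95% D5W. Half-life and AUC reported.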

[2] = biological target: Serine/threonine-protein kinase Nek5 (Homo sapiens) (UniProt Q6P3R8); test: Binding affinity to wild-type human partial length NEK5 (M1 to M279 residues) expressed in bacterial expression system assessed as residual binding level at 1 uM by Kinomescan method relative to control
Serine/threonine-protein kinase Nek5 (Homo sapiens), sequence (Q6P3R8 whole entry, the tested form may be a part): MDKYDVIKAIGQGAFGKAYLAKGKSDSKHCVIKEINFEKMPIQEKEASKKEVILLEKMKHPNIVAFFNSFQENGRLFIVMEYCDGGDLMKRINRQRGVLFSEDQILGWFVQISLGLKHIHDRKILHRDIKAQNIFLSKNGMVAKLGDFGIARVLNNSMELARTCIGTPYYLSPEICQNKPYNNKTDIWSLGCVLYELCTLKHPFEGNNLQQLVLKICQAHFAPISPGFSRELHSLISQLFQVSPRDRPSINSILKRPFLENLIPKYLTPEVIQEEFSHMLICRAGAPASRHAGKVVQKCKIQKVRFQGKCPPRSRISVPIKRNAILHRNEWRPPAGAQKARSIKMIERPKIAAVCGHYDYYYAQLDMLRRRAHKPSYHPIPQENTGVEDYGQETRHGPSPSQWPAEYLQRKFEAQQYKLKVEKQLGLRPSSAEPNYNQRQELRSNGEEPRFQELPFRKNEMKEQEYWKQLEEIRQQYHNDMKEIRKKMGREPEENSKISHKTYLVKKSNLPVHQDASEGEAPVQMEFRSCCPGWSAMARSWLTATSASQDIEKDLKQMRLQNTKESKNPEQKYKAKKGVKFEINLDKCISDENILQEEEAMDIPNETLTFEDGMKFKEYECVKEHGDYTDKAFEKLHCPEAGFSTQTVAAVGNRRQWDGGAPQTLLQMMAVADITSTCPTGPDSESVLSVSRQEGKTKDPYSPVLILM

[3] = tested on: Receptor-type tyrosine-protein kinase FLT3 (Homo sapiens), P36888 [D835Y]; test: Binding affinity to human partial length FLT3 D835Y mutant (Q580 to Y969 residues) expressed in bacterial expression system assessed as residual binding level at 1 uM by Kinomescan method relative to control
Summary of the method: (§1)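 KinomeScan active site-directed competition binding panel (468 kinases), compound tested at 1 μM. Result expressed as remaining kinase signal versus DMSO control (percent of control).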

[4] = tested on: Epidermal growth factor receptor (Homo sapiens), P00533 [L858R,T790M]; test: Binding affinity to human partial length EGFR L858R/T790M double mutant (R669 to V1011 residues) expressed in mammalian expression system assessed as residual binding level at 1 uM by Kinomescan method relative to control; summary of the method: as §1
[5] = biological target: Rhodopsin kinase GRK7 (Homo sapiens) (UniProt Q8WTQ7); test: Binding affinity to wild-type human full length GRK7 (M1 to L553 residues) expressed in mammalian expression system assessed as residual binding level at 1 uM by Kinomescan method relative to control
Summary of the method: (§2)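 Active-site-directed KinomeScan competition binding panel covering 468 kinases, compound tested at 1 μM. Each readout is the kinase signal remaining with compound, expressed as a percentage of the DMSO control. […]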

[6] = biological target: Testis-specific serine/threonine-protein kinase 3 (Homo sapiens) (UniProt Q96PN8); test: Binding affinity to wild-type human full length TSSK3 (M1 to T268 residues) expressed in mammalian expression system assessed as residual binding level at 1 uM by Kinomescan method relative to control
Testis-specific serine/threonine-protein kinase 3 (Homo sapiens), sequence (Q96PN8 whole entry, the tested form may be a part): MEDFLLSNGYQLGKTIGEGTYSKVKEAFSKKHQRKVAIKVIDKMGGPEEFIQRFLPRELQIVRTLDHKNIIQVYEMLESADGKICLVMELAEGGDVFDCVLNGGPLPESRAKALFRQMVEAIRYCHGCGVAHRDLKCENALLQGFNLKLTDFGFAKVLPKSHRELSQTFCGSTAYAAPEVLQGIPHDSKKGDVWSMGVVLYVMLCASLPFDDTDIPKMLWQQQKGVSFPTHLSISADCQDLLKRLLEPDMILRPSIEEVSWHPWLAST
Summary of the method: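 KinomeScan, an active site-directed competition binding panel of 468 kinases. The test compound was at 1 μM. The readout is remaining kinase binding as a percentage of the DMSO control. Scores above 35% were treated as weak binding and not listed.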

[7] = biological target: Calcium/calmodulin-dependent protein kinase type 1D (Homo sapiens) (UniProt Q8IU85); test: Binding affinity to wild-type human partial length CAMK1D (M1 to K299 residues) expressed in bacterial expression system assessed as residual binding level at 1 uM by Kinomescan method relative to control
Calcium/calmodulin-dependent protein kinase type 1D (Homo sapiens), sequence (Q8IU85 whole entry, looked up, the tested form may be a part): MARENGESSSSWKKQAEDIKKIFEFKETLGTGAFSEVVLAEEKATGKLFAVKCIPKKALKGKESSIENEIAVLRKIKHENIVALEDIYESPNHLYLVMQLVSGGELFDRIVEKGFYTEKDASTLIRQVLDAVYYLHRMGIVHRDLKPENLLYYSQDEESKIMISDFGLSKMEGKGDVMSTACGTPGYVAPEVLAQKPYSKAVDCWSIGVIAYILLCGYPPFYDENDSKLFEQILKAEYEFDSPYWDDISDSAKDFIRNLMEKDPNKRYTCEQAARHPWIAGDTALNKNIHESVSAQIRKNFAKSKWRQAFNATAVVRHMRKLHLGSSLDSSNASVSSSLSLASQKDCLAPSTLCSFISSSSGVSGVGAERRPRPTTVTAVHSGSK

[8] = biological target: Angiopoietin-1 receptor (Homo sapiens) (UniProt Q02763); test: Binding affinity to wild-type human partial length TIE2 (N804 to T1112 residues) expressed in bacterial expression system assessed as residual binding level at 1 uM by Kinomescan method relative to control
Angiopoietin-1 receptor (Homo sapiens), sequence (Q02763 whole entry, the tested form may be a part): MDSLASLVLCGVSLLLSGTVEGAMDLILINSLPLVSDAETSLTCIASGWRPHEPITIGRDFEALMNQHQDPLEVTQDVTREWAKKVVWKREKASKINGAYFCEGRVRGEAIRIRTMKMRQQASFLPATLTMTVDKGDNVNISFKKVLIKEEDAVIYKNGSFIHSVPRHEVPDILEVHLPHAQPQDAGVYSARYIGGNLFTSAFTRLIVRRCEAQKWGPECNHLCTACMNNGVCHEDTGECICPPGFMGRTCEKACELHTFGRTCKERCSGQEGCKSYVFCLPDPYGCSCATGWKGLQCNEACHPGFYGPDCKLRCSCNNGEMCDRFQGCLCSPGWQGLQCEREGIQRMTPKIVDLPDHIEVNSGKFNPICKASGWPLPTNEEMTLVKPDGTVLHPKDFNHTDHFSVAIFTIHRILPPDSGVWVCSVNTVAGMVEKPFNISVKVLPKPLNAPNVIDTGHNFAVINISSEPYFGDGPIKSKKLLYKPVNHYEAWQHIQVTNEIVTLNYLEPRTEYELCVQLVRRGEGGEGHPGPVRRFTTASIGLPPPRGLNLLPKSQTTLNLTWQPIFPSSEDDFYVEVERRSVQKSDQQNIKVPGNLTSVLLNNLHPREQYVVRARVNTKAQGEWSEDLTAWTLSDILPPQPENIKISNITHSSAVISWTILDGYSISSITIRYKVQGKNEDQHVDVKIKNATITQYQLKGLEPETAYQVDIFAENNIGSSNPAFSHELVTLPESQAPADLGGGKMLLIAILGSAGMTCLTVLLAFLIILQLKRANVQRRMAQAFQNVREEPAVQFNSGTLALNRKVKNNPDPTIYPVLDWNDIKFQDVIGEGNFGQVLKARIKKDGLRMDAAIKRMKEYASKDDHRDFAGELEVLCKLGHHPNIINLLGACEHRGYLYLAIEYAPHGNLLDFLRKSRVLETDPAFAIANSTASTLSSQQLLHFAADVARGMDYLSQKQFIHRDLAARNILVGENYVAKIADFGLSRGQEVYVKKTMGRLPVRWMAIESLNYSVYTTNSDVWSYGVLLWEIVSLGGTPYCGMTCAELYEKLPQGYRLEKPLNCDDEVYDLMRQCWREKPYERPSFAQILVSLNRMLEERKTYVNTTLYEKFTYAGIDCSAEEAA

[9] = biological target: Megakaryocyte-associated tyrosine-protein kinase (Homo sapiens) (UniProt P42679); test: Binding affinity to wild-type human full length CTK (M43 to P508 residues) expressed in mammalian expression system assessed as residual binding level at 1 uM by Kinomescan method relative to control; summary of the method: as §2
Megakaryocyte-associated tyrosine-protein kinase (Homo sapiens), sequence (P42679 whole entry, the tested form may be a part): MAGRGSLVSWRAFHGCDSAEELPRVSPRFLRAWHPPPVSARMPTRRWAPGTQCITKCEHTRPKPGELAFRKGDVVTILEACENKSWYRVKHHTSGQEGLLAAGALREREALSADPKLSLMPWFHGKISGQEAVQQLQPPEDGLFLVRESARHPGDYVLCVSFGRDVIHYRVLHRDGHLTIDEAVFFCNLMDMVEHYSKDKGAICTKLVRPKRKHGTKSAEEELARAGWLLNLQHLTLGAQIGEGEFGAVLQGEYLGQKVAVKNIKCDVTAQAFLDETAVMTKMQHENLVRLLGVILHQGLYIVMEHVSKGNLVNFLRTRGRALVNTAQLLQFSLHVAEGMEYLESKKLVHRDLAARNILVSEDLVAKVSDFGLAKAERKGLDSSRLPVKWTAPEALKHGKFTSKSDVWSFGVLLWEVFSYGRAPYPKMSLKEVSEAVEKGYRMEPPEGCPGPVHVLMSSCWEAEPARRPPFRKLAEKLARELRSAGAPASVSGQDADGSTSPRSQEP

[10] = biological target: Serine/threonine-protein kinase ICK (Homo sapiens) (UniProt Q9UPZ9); test: Binding affinity to wild-type human partial length ICK (M1 to P314 residues) expressed in mammalian expression system assessed as residual binding level at 1 uM by Kinomescan method relative to control
Summary of the method: (§3)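 Active-site-directed competition binding panel of 468 kinases (KinomeScan), compound at 1 μM. The read-out is kinase remaining bound, given as a percentage of the DMSO control. […]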

[11] = tested on: Phosphatidylinositol 4,5-bisphosphate 3-kinase catalytic subunit alpha isoform (Homo sapiens), P42336 [E545A]; test: Binding affinity to human partial length PIK3CA E545A mutant (R108 to N1068 residues) expressed in mammalian expression system assessed as residual binding level at 1 uM by Kinomescan method relative to control; summary of the method: as §1
Phosphatidylinositol 4,5-bisphosphate 3-kinase catalytic subunit alpha isoform (Homo sapiens), P42336 [E545A], sequence (P42336 whole entry E545A, the tested form may be a part, canonical isoform): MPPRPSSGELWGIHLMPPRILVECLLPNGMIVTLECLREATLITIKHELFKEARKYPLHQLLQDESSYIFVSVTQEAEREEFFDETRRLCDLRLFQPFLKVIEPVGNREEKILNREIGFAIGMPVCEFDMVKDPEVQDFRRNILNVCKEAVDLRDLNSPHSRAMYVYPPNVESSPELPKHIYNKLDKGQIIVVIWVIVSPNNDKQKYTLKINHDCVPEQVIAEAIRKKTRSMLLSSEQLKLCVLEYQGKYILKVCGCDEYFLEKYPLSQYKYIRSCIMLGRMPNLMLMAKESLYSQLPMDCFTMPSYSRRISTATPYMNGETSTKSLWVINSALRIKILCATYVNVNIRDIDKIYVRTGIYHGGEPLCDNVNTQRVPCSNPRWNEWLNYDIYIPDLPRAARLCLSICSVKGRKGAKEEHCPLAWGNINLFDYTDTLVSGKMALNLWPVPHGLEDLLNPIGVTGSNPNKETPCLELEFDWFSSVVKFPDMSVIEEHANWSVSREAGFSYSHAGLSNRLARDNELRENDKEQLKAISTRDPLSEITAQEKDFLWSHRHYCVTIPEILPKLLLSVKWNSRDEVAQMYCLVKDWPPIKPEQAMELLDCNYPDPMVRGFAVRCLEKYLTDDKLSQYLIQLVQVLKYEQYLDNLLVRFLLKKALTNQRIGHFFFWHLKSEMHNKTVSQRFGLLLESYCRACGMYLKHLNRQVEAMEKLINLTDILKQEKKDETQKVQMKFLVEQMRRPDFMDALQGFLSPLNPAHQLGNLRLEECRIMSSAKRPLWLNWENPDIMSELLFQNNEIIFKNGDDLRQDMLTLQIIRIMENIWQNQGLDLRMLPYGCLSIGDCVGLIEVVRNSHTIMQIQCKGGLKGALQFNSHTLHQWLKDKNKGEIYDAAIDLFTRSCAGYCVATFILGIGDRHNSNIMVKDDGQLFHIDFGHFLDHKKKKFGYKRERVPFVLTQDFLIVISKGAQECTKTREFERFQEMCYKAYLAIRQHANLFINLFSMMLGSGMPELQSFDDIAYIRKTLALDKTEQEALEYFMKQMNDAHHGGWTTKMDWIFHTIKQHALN

[12] = biological target: Macrophage-stimulating protein receptor (Homo sapiens) (UniProt Q04912); test: Binding affinity to wild-type human partial length MST1R (I1057 to L1363 residues) expressed in bacterial expression system assessed as residual binding level at 1 uM by Kinomescan method relative to control
[13] = biological target: Phosphatidylinositol 4,5-bisphosphate 3-kinase catalytic subunit alpha isoform (Homo sapiens) (UniProt P42336); test: Binding affinity to wild-type human partial length PIK3CA (R108 to N1068 residues) expressed in mammalian expression system assessed as residual binding level at 1 uM by Kinomescan method relative to control
Mus musculus = test: In vivo inhibition of SRC in C57B6 mouse assessed as reduction in phosphorylation of SRC Y416 at 5 mg/kg, ip measured after 2 to 4 hrs by Western blot analysis; type: functional, organism-based
Summary of the method: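 Adult C57B6 mice, n = 2 per condition, dosed intraperitoneally 5 mg/kg three times every 12 h; vehicle 5% DMSO/95% D5W. Spleens taken 2 or 4 h after the final dose and lysed in M-PER with protease/phosphatase inhibitors. Lysates blotted for phospho-SRC Y416, total SRC and β-actin.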

[14] = tested on: Epidermal growth factor receptor (Homo sapiens), P00533 [UNDEFINED MUTATION]; test: Binding affinity to human partial length EGFR S752-I759del mutant expressed in bacterial expression system assessed as residual binding level at 1 uM by Kinomescan method relative to control; summary of the method: as §1
[15] = biological target: Tyrosine-protein kinase SYK (Homo sapiens) (UniProt P43405); test: Binding affinity to wild-type human partial length SYK (D354 to N635 residues) expressed in bacterial expression system assessed as residual binding level at 1 uM by Kinomescan method relative to control
[16] = biological target: Casein kinase I isoform gamma-3 (Homo sapiens) (UniProt Q9Y6M4); test: Binding affinity to wild-type human full length CSNK1G3 (M1 to K447 residues) expressed in bacterial expression system assessed as residual binding level at 1 uM by Kinomescan method relative to control; summary of the method: as §2
Casein kinase I isoform gamma-3 (Homo sapiens), sequence (Q9Y6M4 whole entry, looked up, the tested form may be a part, canonical isoform): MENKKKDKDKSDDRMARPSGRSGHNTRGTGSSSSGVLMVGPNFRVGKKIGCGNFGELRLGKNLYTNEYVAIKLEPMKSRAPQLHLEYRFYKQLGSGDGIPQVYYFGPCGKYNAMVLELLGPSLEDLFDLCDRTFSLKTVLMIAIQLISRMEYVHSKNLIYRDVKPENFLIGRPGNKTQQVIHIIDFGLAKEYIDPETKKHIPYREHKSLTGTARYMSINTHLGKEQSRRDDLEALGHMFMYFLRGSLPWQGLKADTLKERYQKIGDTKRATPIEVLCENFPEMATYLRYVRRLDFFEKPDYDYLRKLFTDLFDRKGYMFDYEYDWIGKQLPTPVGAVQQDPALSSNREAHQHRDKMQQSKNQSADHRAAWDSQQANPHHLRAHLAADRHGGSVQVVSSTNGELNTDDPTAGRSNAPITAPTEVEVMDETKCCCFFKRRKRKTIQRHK

[17] = biological target: Dual specificity mitogen-activated protein kinase kinase 5 (Homo sapiens) (UniProt Q13163); test: Binding affinity to wild-type human partial length MEK5 (L98 to P448 residues) expressed in mammalian expression system assessed as residual binding level at 1 uM by Kinomescan method relative to control; summary of the method: as §3
Dual specificity mitogen-activated protein kinase kinase 5 (Homo sapiens), sequence (Q13163 whole entry, the tested form may be a part): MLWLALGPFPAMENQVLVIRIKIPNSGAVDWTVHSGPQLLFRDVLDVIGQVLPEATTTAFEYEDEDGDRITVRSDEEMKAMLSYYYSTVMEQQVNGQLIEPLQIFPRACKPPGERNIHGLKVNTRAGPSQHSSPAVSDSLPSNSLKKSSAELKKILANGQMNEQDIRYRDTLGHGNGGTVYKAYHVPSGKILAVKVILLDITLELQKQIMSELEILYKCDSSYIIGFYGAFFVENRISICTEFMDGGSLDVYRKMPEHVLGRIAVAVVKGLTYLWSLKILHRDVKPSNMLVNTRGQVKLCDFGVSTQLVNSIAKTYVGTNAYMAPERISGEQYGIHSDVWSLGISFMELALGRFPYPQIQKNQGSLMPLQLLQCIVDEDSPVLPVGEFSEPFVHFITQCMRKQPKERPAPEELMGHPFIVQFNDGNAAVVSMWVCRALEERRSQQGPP

[18] = biological target: Cyclin-dependent kinase 14 (Homo sapiens) (UniProt O94921); test: Binding affinity to wild-type human full length PFTK1 (M1 to H451 residues) expressed in bacterial expression system assessed as residual binding level at 1 uM by Kinomescan method relative to control
Summary of the method: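 Active-site-directed competition binding panel (KinomeScan) covering 468 kinases. Test agent was screened at 1 μM. The read-out is the remaining kinase signal expressed relative to a DMSO control. Scores above 35%, taken as weak binding, were not reported.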

## C=CC(=O)Nc1ccccc1Nc1nc(Nc2ccc(N3CCN(C)CC3)cc2)ncc1C(=O)Nc1c(C)cccc1Cl
[1]
  half-life: 1.29 h
[2]
  Activity: 100%
[3]
  Activity: 100%
[4]
  Activity: 100%
[5]
  Activity: 100%
[6]
  Activity: 90%
[7]
  Activity: 100%
[8]
  Activity: 100%
[9]
  Activity: 100%
[10]
  Activity: 96%
[11]
  Activity: 94%
[12]
  Activity: 100%
[13]
  Activity: 100%
Mus musculus
  inhibition: Active
[14]
  Activity: 92%
[15]
  Activity: 100%
[16]
  Activity: 100%
[17]
  Activity: 81%
[18]
  Activity: 100%
